The source made the active and inactive calls. The calls are words filed in the database; no cut-off is given here.
Experiments:
[1] = molecular target: T1, Toll-like receptor 7/8 (Canis lupus familiaris) (UniProt A1XC23+H6BA89); test: Agonist activity at TLR7/8 in dog PBMC assessed as IL-10 secretion at 20 uM after 29 hrs by ELISA (reference value: 33 +/- 16 pg/ml); type: cell-based
Procedure, shortened: (§1)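 Canine PBMCs (2 × 10^6 cells/mL) were incubated with agonist at 20 µM for 29 h. TNFα, IL-12, IL-6, IL-10, IL-2 and IFNγ in the medium were measured by ELISA, in triplicate. Vehicle was 1% DMSO in water.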

[2] = molecular target: T1, Toll-like receptor 7/8 (Canis lupus familiaris); test: Agonist activity at TLR7/8 in dog PBMC assessed as TNFalpha secretion at 20 uM after 29 hrs by ELISA (reference value: 8 +/- 2 pg/ml); type: cell-based; procedure, shortened: as §1
[3] = molecular target: T1, Toll-like receptor 7/8 (Canis lupus familiaris); test: Agonist activity at TLR7/8 in dog PBMC assessed as maximal increase in IL-12 secretion at 20 uM after 30 to 48 hrs by ELISA; type: cell-based
[4] = Solubility of the compound at >100 uM; type: physicochemical
[5] = molecular target: T1, Toll-like receptor 7/8 (Canis lupus familiaris); test: Agonist activity at TLR7/8 in dog PBMC assessed as IL-6 secretion at 20 uM after 29 hrs by ELISA (reference value: 310 +/- 90 pg/ml); type: cell-based; procedure, shortened: as §1
[6] = molecular target: T1, Toll-like receptor 7/8 (Canis lupus familiaris); test: Agonist activity at TLR7/8 in dog PBMC assessed as IFNgamma secretion at 20 uM after 29 hrs by ELISA (reference value: 0.4 +/- 0.7 pg/ml); type: cell-based; procedure, shortened: as §1
[7] = molecular target: T1, Toll-like receptor 7/8 (Canis lupus familiaris); test: Agonist activity at TLR7/8 in dog PBMC assessed as IL-12 secretion at 20 uM after 29 hrs by ELISA (reference value: 18 +/- 8 pg/ml); type: cell-based; procedure, shortened: as §1
[8] = molecular target: T1, Toll-like receptor 7/8 (Canis lupus familiaris); test: Agonist activity at TLR7/8 in dog PBMC assessed as increase in TNFalpha secretion at 20 uM measured over 29 hrs by ELISA
[9] = molecular target: T1, Toll-like receptor 7/8 (Canis lupus familiaris); test: Agonist activity at TLR7/8 in dog PBMC assessed as IL-2 secretion at 20 uM after 29 hrs by ELISA (reference value: 47 +/- 20 pg/ml); type: cell-based; procedure, shortened: as §1
[10] = molecular target: T1, Toll-like receptor 7/8 (Canis lupus familiaris); test: Agonist activity at TLR7/8 in dog PBMC assessed as maximal increase in TNFalpha secretion at 20 uM after 30 to 48 hrs by ELISA; type: cell-based
[11] = molecular target: T1, Toll-like receptor 7/8 (Canis lupus familiaris); test: Agonist activity at TLR7/8 in dog PBMC assessed as increase in IL-12 secretion at 20 uM measured over 29 hrs by ELISA
[12] = molecular target: T1, Toll-like receptor 7/8 (Canis lupus familiaris); test: Agonist activity at TLR7/8 in dog PBMC assessed as increase in IFN-gamma secretion at 20 uM measured over 29 hrs by ELISA
[13] = molecular target: T1, Toll-like receptor 7/8 (Canis lupus familiaris); test: Agonist activity at TLR7/8 in dog PBMC assessed as maximal increase in IFN-gamma secretion at 20 uM after 30 to 48 hrs by ELISA; type: cell-based
[14] = molecular target: T2, Toll-like receptor 7 (Homo sapiens) (UniProt Q9NYK1); test: Agonist activity at human TLR7 expressed in HEK-Blue cells assessed as induction of NFkappaB activation by measuring increase in SEAP level by SEAP reporter gene-based UV-vis absorbance method relative to resiquimod; type: cell-based
T2 sequence (whole entry): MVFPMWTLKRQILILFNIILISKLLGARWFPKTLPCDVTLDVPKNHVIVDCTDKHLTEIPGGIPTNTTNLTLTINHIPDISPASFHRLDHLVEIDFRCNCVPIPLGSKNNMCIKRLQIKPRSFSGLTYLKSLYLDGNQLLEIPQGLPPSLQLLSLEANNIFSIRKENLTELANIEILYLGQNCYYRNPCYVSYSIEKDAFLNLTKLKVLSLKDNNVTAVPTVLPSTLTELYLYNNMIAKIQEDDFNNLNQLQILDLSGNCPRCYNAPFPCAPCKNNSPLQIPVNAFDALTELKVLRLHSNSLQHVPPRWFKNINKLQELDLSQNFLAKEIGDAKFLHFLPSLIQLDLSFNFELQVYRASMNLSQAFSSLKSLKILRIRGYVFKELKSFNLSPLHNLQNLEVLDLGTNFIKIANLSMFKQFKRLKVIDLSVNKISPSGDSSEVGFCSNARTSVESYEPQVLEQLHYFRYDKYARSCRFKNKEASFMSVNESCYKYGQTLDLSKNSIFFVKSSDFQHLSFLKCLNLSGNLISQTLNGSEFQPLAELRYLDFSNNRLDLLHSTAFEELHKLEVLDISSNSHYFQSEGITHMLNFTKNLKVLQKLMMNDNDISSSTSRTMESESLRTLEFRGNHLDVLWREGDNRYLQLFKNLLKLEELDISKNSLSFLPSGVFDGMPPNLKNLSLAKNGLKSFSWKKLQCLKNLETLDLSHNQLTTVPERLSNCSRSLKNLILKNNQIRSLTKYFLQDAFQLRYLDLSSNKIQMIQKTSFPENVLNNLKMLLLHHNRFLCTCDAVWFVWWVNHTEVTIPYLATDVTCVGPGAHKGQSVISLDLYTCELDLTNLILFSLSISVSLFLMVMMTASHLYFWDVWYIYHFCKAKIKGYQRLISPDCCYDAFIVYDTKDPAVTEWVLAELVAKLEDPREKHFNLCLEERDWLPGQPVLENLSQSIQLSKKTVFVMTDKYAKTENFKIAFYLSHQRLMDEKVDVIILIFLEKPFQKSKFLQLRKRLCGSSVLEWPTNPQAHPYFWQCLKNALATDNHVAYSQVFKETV

[15] = molecular target: T2, Toll-like receptor 7 (Homo sapiens); test: Agonist activity at human TLR7 expressed in HEK-Blue cells assessed as induction of NFkappaB activation by measuring increase in SEAP level by SEAP reporter gene-based UV-vis absorbance method relative to imiquimod; type: cell-based
[16] = molecular target: T3, Toll-like receptor 8 (Homo sapiens) (UniProt Q9NR97); test: Agonist activity at human TLR8 expressed in HEK-Blue cells assessed as induction of NFkappaB activation by measuring increase in SEAP level by SEAP reporter gene-based UV-vis absorbance method relative to resiquimod; type: cell-based
T3 sequence (whole entry): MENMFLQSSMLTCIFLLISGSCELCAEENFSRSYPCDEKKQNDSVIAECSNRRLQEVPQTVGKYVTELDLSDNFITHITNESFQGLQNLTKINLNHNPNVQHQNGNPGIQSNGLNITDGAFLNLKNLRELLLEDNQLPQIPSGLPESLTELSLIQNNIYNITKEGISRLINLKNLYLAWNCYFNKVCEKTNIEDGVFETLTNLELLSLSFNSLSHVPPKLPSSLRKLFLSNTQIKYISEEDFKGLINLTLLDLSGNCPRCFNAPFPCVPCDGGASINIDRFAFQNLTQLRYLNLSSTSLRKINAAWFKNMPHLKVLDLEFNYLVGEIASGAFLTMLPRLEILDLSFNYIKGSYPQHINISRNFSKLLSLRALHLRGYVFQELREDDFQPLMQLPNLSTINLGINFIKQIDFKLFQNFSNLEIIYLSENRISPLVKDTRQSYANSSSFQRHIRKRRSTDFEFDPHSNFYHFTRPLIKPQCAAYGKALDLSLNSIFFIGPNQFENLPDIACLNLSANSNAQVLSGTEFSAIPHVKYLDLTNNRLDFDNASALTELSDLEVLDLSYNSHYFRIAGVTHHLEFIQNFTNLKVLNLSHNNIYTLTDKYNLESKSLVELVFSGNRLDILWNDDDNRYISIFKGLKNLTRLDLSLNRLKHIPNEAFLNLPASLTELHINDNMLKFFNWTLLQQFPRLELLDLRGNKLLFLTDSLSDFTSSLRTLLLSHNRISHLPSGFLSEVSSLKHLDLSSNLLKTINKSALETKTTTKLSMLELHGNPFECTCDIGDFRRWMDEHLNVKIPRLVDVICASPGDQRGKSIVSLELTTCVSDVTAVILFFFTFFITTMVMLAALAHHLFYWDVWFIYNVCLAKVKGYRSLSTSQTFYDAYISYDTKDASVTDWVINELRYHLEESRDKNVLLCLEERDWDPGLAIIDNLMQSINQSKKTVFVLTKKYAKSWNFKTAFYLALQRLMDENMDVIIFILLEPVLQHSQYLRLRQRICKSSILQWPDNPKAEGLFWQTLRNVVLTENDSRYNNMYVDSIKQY

Structure (SMILES)	Activity [1]	Activity [2]	Activity [3]	solubility [4]	Activity [5]	Activity [6]	Activity [7]	Activity [8]	Activity [9]	Activity [10]	Activity [11]	Activity [12]	Activity [13]	fold change (FC) [14]	fold change (FC) [15]	fold change (FC) [16]
CCOCc1nc2c(N)nc3cc(C#N)ccc3c2n1CC(C)(C)O	6 pg/mL	80 pg/mL	Active	Insoluble	214 pg/mL	0.2 pg/mL	13 pg/mL	Active	46 pg/mL	Active	–	–	–	–	–	–
CCOCc1nc2c(N)nc3ccccc3c2n1CC(C)(C)O [RESIQUIMOD]	21 pg/mL	190 pg/mL	Active	Insoluble	380 pg/mL	26 pg/mL	2800 pg/mL	Active	120 pg/mL	Active	Active	Active	Active	–	–	–
CCOCc1nc2c(N)nc3cc(Cl)ccc3c2n1CC(C)(C)O	12 pg/mL	70 pg/mL	Active	Insoluble	320 pg/mL	16 pg/mL	1900 pg/mL	Active	76 pg/mL	Active	Active	Active	Active	–	–	–
CC(C)Cn1cnc2c(N)nc3ccccc3c21 [IMIQUIMOD]	16 pg/mL	25 pg/mL	Active	Insoluble	300 pg/mL	18 pg/mL	1200 pg/mL	Active	85 pg/mL	Active	Active	Active	Active	–	–	–
CCCCc1nc2c(N)nc3cc(C#N)ccc3c2n1CC(C)(C)O	14 pg/mL	44 pg/mL	Active	Insoluble	290 pg/mL	12 pg/mL	418 pg/mL	Active	45 pg/mL	Active	Active	Active	Active	–	–	–

The next lines start with the values.

Activity [1]	Activity [2]	Activity [3]	solubility [4]	Activity [5]	Activity [6]	Activity [7]	Activity [8]	Activity [9]	Activity [10]	Activity [11]	Activity [12]	Activity [13]	fold change (FC) [14]	fold change (FC) [15]	fold change (FC) [16]	Structure (SMILES)
14 pg/mL	91 pg/mL	Active	Insoluble	240 pg/mL	7 pg/mL	760 pg/mL	Active	63 pg/mL	Active	Active	Active	Active	–	–	–	CCCCc1nc2c(N)nc3cc(Cl)ccc3c2n1CC(C)C
6 pg/mL	7 pg/mL	Active	Insoluble	71 pg/mL	4 pg/mL	190 pg/mL	–	57 pg/mL	Active	Active	Active	Active	–	–	–	CCOCc1nc2c(N)nc3cc(C#N)ccc3c2n1CC(C)C
7 pg/mL	22 pg/mL	Active	Insoluble	230 pg/mL	13 pg/mL	1700 pg/mL	Active	55 pg/mL	Active	Active	Active	Active	< 2	< 100	< 4	CCCCc1nc2c(N)nc3cc(Cl)ccc3c2n1CC(C)(C)O
37 pg/mL	10 pg/mL	Active	Insoluble	350 pg/mL	13 pg/mL	920 pg/mL	Active	60 pg/mL	Active	Active	Active	Active	–	–	–	CCCCc1nc2c(N)nc3cc(C#N)ccc3c2n1CC(C)C
20 pg/mL	114 pg/mL	Active	Insoluble	280 pg/mL	5 pg/mL	781 pg/mL	Active	50 pg/mL	Active	Active	Active	Active	–	–	–	CCOCc1nc2c(N)nc3cc(Cl)ccc3c2n1CC(C)C
37 pg/mL	49 pg/mL	Active	Insoluble	500 pg/mL	0 pg/mL	746 pg/mL	Active	30 pg/mL	Active	Active	–	Active	–	–	–	CCCCc1nc2c(N)nc3cc(OC)ccc3c2n1CC(C)C

Source: ChEMBL document CHEMBL4602627, “Further exploration of the structure-activity relationship of imidazoquinolines; identification of potent C7-substituted imidazoquinolines” (Bioorg Med Chem Lett, 2020)
